Assays:
[1] = molecular target: Tyrosine-protein kinase BTK (Homo sapiens) (UniProt Q06187); assay: Competitive binding affinity to BTK (unknown origin) at 10 uM in presence of ATP relative to control
[2] = molecular target: AP2-associated protein kinase 1 (Homo sapiens) (UniProt Q2M2I8); assay: Competitive binding affinity to AAK1 (unknown origin) at 10 uM in presence of ATP relative to control
In short: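 In vitro ATP-site competition binding assay across a diverse panel of 128 kinases, with each compound tested at a single concentration. Kinase binding is expressed relative to control.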

[3] = molecular target: Serine/threonine-protein kinase B-raf (Homo sapiens) (UniProt P15056); assay: Competitive binding affinity to BRAF (unknown origin) at 10 uM in presence of ATP relative to control
[4] = molecular target: Calcium/calmodulin-dependent protein kinase type II subunit alpha (Homo sapiens) (UniProt Q9UQM7); assay: Competitive binding affinity to CAMK2A (unknown origin) at 10 uM in presence of ATP relative to control
[5] = molecular target: Mitogen-activated protein kinase 8 (Homo sapiens, UniProt P45983)
[6] = molecular target: T1, Membrane-associated tyrosine- and threonine-specific cdc2-inhibitory kinase (Homo sapiens) (UniProt Q99640); assay: Competitive binding affinity to PKMYT1 (unknown origin) at 10 uM in presence of ATP relative to control
T1 sequence (whole entry): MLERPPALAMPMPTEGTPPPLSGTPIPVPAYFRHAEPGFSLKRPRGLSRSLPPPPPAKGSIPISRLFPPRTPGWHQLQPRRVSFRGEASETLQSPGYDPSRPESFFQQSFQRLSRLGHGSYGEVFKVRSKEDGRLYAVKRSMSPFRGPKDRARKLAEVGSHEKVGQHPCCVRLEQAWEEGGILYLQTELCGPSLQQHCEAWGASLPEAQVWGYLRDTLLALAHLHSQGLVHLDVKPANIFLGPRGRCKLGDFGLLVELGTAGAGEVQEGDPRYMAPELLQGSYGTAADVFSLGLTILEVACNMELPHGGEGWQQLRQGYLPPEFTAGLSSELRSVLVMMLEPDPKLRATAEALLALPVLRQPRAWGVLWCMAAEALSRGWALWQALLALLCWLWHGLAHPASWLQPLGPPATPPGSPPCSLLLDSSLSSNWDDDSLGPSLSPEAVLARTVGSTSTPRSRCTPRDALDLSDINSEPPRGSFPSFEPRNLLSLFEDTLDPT
In short: (§1)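 In vitro ATP-site competition binding assay across a diverse panel of 128 kinases, with compound tested at a single concentration. Kinase selectivity scores (S15) were calculated from the panel profiles.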

[7] = molecular target: Tyrosine-protein kinase SYK (Homo sapiens) (UniProt P43405); assay: Competitive binding affinity to SYK (unknown origin) at 10 uM in presence of ATP relative to control; in short: as §1
[8] = molecular target: Mitogen-activated protein kinase 1 (Homo sapiens, UniProt P28482); assay: Competitive binding affinity to ERK2 (unknown origin) at 10 uM in presence of ATP relative to control
In short: (§2)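 In vitro ATP-site competition binding assay, part of profiling against a diverse panel of 128 kinases. Each compound was tested at a single concentration of 10 µM. Kinome selectivity was summarized as S15 selectivity scores.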

[9] = molecular target: T2, Aurora kinase C (Homo sapiens) (UniProt Q9UQB9); assay: Competitive binding affinity to AURKC (unknown origin) at 10 uM in presence of ATP relative to control
T2 sequence (whole entry): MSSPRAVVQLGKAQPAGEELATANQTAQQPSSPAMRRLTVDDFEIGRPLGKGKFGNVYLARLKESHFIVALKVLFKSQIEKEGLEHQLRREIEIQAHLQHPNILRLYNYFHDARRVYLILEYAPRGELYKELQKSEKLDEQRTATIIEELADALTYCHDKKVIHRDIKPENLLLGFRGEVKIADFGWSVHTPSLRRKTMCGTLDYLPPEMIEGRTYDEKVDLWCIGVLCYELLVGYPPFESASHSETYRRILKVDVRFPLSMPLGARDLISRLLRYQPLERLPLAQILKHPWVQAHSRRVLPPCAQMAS

[10] = molecular target: High affinity nerve growth factor receptor (Homo sapiens) (UniProt P04629); assay: Competitive binding affinity to TRKA (unknown origin) at 10 uM in presence of ATP relative to control; in short: as §1
[11] = system: Serine/threonine-protein kinase B-raf (Homo sapiens), P15056 [V600E]; assay: Competitive binding affinity to BRAF V600E mutant (unknown origin) at 10 uM in presence of ATP relative to control
[12] = molecular target: Vascular endothelial growth factor receptor 3 (Homo sapiens) (UniProt P35916); assay: Competitive binding affinity to FLT4 (unknown origin) at 10 uM in presence of ATP relative to control; in short: as §2
[13] = molecular target: Receptor-type tyrosine-protein kinase FLT3 (Homo sapiens) (UniProt P36888); assay: Competitive binding affinity to FLT3 (unknown origin) at 10 uM in presence of ATP relative to control; in short: as §2
[14] = molecular target: Tyrosine-protein kinase Fer (Homo sapiens) (UniProt P16591); assay: Competitive binding affinity to FER (unknown origin) at 10 uM in presence of ATP relative to control; in short: as §2
[15] = molecular target: Ephrin type-A receptor 7 (Homo sapiens) (UniProt Q15375); assay: Competitive binding affinity to EPHA7 (unknown origin) at 10 uM in presence of ATP relative to control; in short: as §2

Sequence of Vascular endothelial growth factor receptor 3 (Homo sapiens) (P35916 whole entry): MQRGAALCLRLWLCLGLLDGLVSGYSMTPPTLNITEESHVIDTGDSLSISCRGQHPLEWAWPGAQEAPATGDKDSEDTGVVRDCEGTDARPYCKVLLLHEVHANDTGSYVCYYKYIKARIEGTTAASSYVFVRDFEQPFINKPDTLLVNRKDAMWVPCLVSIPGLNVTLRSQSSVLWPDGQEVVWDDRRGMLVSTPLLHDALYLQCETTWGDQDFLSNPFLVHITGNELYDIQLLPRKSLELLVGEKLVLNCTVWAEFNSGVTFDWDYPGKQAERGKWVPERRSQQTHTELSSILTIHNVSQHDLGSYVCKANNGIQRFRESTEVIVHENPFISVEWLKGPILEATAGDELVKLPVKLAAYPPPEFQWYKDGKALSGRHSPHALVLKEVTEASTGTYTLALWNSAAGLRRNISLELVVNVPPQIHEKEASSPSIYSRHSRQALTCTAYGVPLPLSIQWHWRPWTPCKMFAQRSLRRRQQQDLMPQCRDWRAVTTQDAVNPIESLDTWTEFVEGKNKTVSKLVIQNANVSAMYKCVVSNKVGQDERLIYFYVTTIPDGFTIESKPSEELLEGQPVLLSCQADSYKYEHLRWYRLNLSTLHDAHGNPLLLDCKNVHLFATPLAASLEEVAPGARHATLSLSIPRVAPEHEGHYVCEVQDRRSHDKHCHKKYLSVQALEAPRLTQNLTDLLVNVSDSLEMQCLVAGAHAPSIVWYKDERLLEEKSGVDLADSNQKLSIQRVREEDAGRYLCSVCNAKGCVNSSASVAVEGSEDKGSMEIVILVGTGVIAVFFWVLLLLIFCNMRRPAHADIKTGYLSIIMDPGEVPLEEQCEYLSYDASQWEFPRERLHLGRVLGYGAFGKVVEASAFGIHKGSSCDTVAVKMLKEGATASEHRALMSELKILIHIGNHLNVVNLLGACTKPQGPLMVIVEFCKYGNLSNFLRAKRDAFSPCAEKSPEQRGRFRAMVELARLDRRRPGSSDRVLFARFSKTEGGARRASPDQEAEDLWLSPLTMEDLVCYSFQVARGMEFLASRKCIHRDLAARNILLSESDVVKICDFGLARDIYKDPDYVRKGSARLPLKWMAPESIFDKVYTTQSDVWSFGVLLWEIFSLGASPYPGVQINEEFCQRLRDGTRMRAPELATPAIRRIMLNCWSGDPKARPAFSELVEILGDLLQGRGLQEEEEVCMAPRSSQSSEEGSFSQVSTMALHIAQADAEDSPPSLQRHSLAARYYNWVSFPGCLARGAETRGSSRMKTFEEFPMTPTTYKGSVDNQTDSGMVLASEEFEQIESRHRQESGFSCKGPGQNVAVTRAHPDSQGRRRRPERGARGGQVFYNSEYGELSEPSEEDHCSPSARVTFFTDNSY
Sequence of Calcium/calmodulin-dependent protein kinase type II subunit alpha (Homo sapiens) (Q9UQM7 whole entry): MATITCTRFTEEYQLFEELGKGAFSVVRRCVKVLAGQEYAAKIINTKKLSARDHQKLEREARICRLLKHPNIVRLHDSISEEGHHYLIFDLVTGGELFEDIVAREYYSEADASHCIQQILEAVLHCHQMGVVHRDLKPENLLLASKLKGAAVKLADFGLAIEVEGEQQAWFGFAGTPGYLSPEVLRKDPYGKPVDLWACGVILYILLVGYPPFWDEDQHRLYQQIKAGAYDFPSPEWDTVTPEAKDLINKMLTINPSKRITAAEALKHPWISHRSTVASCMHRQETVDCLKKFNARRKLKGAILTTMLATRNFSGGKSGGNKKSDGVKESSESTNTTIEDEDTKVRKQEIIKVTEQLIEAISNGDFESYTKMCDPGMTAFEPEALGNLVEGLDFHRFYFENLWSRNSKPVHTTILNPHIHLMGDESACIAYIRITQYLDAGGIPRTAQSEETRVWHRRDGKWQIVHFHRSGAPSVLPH
Sequence of High affinity nerve growth factor receptor (Homo sapiens) (P04629 33-796 limits assumed): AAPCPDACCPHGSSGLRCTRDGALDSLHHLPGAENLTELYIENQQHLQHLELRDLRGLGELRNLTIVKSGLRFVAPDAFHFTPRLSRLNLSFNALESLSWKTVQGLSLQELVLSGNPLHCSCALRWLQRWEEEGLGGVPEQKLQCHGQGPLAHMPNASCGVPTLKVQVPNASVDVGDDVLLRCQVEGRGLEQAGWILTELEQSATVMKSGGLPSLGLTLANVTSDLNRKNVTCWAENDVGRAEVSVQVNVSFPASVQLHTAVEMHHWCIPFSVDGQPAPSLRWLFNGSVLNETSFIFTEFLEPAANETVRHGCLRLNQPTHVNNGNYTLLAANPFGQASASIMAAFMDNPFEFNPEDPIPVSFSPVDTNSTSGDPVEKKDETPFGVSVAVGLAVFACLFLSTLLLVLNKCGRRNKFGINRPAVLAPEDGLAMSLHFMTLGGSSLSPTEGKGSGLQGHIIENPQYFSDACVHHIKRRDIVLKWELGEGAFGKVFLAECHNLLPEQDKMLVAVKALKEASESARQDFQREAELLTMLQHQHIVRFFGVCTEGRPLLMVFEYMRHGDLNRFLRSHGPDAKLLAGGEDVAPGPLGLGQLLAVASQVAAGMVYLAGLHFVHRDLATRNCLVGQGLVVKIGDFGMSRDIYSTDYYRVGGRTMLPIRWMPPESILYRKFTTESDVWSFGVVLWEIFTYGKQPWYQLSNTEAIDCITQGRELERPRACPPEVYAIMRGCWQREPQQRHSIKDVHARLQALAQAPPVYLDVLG
Sequence of Mitogen-activated protein kinase 8 (P45983 whole entry): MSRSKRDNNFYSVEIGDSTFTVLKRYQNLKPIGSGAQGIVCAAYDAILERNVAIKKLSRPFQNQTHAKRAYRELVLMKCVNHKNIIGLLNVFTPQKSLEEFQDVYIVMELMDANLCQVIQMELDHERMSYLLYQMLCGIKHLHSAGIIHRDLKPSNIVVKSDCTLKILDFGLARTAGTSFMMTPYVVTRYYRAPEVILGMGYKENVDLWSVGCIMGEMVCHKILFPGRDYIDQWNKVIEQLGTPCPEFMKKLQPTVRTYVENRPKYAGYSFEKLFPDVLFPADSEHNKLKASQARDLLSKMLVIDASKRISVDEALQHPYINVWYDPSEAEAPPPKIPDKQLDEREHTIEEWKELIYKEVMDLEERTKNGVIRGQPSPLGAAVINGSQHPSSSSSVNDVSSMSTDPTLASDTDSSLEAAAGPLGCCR
Sequence of Tyrosine-protein kinase Fer (Homo sapiens) (P16591 whole entry, looked up): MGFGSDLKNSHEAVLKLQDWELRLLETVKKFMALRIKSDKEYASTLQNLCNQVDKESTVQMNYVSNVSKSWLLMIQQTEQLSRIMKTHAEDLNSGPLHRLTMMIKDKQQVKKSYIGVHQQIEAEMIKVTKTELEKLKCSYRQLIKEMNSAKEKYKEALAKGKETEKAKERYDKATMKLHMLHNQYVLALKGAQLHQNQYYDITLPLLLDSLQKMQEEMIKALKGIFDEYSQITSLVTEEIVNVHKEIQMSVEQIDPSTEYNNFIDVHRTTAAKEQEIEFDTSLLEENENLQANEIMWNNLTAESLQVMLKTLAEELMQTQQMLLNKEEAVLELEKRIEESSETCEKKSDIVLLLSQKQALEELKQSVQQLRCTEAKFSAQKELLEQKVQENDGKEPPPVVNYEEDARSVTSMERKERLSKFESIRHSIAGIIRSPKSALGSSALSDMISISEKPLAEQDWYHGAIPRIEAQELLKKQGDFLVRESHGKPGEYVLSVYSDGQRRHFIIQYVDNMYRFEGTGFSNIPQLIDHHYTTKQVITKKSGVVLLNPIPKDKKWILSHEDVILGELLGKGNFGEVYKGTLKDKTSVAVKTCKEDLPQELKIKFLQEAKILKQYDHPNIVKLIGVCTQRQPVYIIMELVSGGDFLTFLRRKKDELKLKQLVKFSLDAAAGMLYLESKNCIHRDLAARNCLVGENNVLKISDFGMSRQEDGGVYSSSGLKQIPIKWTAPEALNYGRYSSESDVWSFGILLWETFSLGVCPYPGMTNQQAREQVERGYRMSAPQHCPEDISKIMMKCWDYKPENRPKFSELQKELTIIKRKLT
Sequence of AP2-associated protein kinase 1 (Homo sapiens) (Q2M2I8 whole entry, looked up): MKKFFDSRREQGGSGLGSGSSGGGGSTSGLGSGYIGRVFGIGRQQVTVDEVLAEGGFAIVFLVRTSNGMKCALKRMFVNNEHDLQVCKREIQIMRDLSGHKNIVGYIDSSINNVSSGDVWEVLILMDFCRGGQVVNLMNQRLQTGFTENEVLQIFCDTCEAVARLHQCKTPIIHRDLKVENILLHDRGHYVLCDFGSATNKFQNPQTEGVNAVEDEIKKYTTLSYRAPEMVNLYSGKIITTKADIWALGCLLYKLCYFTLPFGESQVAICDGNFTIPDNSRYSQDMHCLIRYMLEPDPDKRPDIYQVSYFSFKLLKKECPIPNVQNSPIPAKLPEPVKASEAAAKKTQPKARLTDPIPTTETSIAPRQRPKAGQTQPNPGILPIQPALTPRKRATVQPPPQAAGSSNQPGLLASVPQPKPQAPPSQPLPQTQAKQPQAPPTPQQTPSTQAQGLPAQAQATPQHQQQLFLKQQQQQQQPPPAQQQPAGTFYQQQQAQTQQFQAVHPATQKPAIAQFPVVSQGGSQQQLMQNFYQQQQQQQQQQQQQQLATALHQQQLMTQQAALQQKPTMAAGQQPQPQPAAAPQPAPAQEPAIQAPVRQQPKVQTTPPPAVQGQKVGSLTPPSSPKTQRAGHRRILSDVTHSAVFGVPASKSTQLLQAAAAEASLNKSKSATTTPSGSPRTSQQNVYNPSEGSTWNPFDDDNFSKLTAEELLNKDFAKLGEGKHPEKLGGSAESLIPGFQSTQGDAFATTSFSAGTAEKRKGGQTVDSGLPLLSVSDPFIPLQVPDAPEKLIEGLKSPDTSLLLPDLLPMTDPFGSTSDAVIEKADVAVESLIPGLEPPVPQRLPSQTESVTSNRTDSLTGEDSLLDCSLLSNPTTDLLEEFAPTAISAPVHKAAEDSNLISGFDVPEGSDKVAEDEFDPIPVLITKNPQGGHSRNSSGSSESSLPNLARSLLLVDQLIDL

inhibition [1] [%]	inhibition [2] [%]	inhibition [3] [%]	inhibition [4] [%]	IC50 [5] [nM]	inhibition [6] [%]	inhibition [7] [%]	inhibition [8] [%]	inhibition [9] [%]	inhibition [10] [%]	inhibition [11] [%]	inhibition [12] [%]	inhibition [13] [%]	inhibition [14] [%]	inhibition [15] [%]	Compound
< 50	98	< 50	88	29	< 50	< 50	< 50	< 50	< 50	< 50	< 50	88	< 50	< 50	O[C@H]1CC[C@H](Nc2nccc(-n3nnc4ccccc43)n2)CC1
				16			> 85								CS(=O)(=O)CCCOc1cccc2c1ccn2-c1ccnc(N[C@H]2CC[C@H](C(=O)N3CCC(O)CC3)CC2)n1
< 50	95	< 50	94	55	< 50	< 50	< 50	< 50	< 50	< 50	< 50	95	< 50	< 50	O[C@H]1CC[C@H](Nc2nccc(-n3ncc4ccccc43)n2)CC1
< 50	99	< 50	94	250	89	69	82	96	99	< 50	87	< 50	97	95	O[C@H]1CC[C@H](Nc2nccc(-c3n[nH]c4ccccc34)n2)CC1
< 50	70	< 50	89	65	< 50	< 50	< 50	< 50	< 50	< 50	< 50	85	< 50	< 50	O[C@H]1CC[C@H](Nc2nccc(-n3ccc4ccccc43)n2)CC1
< 50	98	< 50	< 50	63	< 50	< 50	86	< 50	< 50	< 50	< 50	< 50	< 50	< 50	O=C([C@H]1CC[C@H](Nc2nccc(-n3nnc4ccccc43)n2)CC1)N1CCOCC1
< 50	99	< 50	84	74	< 50	< 50	< 50	97	< 50	< 50	< 50	92	< 50	< 50	N[C@H]1CC[C@H](Nc2nccc(-n3nnc4ccccc43)n2)CC1

From ChEMBL document CHEMBL2424622, “Development of amino-pyrimidine inhibitors of c-Jun N-terminal kinase (JNK): kinase profiling guided optimization of a 1,2,3-benzotriazole lead” (Bioorg Med Chem Lett, 2013)
